# Compound activity: PubChem BioAssay, several laboratories
# GPR7 antag: antagonists of human GPR7 (neuropeptides B/W receptor 1) | GPR7-expressing cells, fluorescence antagonist assay | inhibition, % at 4.4 µM | 290,000 tested, 1.1% active | P48145; in the data active = inhibition above about 16%, passing the limit was not always enough;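 note: cells stimulated with the agonist NPW; 0% = agonist with vehicle and 100% = vehicle without agonist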
# Target sequence (P48145 whole entry, looked up): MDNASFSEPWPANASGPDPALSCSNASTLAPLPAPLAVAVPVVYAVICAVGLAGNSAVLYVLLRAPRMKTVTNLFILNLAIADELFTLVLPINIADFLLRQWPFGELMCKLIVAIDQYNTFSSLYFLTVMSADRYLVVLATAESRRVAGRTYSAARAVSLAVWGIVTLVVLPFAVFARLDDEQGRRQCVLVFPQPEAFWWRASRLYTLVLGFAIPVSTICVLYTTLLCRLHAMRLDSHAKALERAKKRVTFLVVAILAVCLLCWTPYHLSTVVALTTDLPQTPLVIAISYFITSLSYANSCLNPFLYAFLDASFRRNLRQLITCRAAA
# HSF1 inhib: HSF1 inhibition. NIH3T3-HGL HSE-luciferase, MG132-induced, luminescence 8 h; stronger effect = lower value. activity change, negative = inhibition, % at 7.5 µM (by protocol). 300,000 tested, 0.77% active. AID 2098;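 active = more than half of replicate wells show activity change below -50%, luminescence cut by over half; inconclusive = some wells, but at most half, below -50%; inactive = no replicate well below -50%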;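 note: luciferase reports HSF-1 transcriptional activity via heat shock element; 0% = median of DMSO wells and -100% = zero luminescence signal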
# T cruzi repl: blocks replication of Trypanosoma cruzi; T. cruzi beta-gal in NIH3T3, luminescence, 90 h; inhibition, % (test concentration not listed); 300,000 tested, 1.4% active; AID 1885;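 active = mean inhibition across valid replicates above about 55%, limit read from the data; inconclusive = mean below that limit but half or more replicates reach it; inactive = mean below it, under half of replicates reach it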;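 note: signal also drops with host cell toxicity which is not excluded here; 0% = plate median of DMSO wells and 100% = zero luminescence signal; higher percent means less beta-gal luminescence so fewer parasites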
#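 System: Mouse NIH/3T3 fibroblasts infected with β-gal-expressing T. cruzi Tulahuen C4 | Quantity: NIH/3T3 cells, 5,000 per well | Reagent: 5000 reporter trypomastigotes per well | Dosing: Compound pinned at 50 nL/well, DMSO | Schedule: 3 h host attachment, then at least 90 h co-culture | Detection: GalScreen luminescence, 60 min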
# Jurkat NFkB inh: inhibitors of the PMA/ionomycin-induced NF-kB reporter in Jurkat cells; PMA/ionomycin-induced NF-kB luciferase reporter, luminescence; inhibition, % at 4 µM; 330,000 tested, 0.53% active; in the data active = inhibition above about 50%
# 697 NFkB inh: lowers PMA/ionomycin-induced NF-kB signal in 697 B cells | AID 435022 | 330,000 tested, 0.33% active | 697 B-cell NF-kB luciferase reporter, 16 h | inhibition, % at 4 µM; in the data active = inhibition above about 35%
# HSF-1 act: increases HSF-1 driven luciferase reporter signal; NIH3T3-HGL HSF-1 luciferase reporter, MG132, 8 h; 100% = twice DMSO control signal; activation, % at 9 µM; 300,000 tested, 1.7% active; AID 504408;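 active = mean replicate activation of at least 50% with a set share of replicates each reaching 50%; inconclusive = only one of those two conditions met; inactive = mean below 50% and too few replicates reaching it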;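 note: 0% = median of the neutral control wells and 100% = twice that signal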
# Starred values were filed as active, the others as inactive; ? = inconclusive; · = no result shown. Hits are enriched below; roughly 4.8% of the tested compounds scored in any of these assays.
SMILES,GPR7 antag,HSF1 inhib,T cruzi repl,Jurkat NFkB inh,697 NFkB inh,HSF-1 act
O=C1C2CC=CCC2C(=O)N1c1ccc(NCCc2ccccc2F)c([N+](=O)[O-])c1 (stereo not given),10,37,18,-14,-69,64*
O=S(=O)(c1ccc(NCCOc2ccccc2)nc1)N1CCCC1,·,·,·,5,1,·
Cc1ccc(CC2SC(N=C(N)N)=NC2=O)cc1 (stereo not given),14,34,-7,4,7,81*
Cc1ccc(C(=O)n2cnnc2N)cc1,0,15,-13,1,-8,66*
CN(C)CCN(Cc1ccco1)C(=O)c1cc2c(Cl)nc3ccccc3c2s1,11,3,63*,4,-13,16
CCn1cnc2sc(C(=O)Nc3ccc4c(c3)OCO4)c(C)c2c1=O,-5,33,-4,-38,9,67*
COc1ccc(N2CCN(C(=O)c3ccc(Cn4c(=S)[nH]c5ccc(N6CCOCC6)cc5c4=O)cc3)CC2)cc1,-9,8,68*,-79,-85,2
CCOc1ccc(-n2ccc(=O)c(C(=O)Nc3ccc(S(=O)(=O)Nc4ncccn4)cc3)n2)cc1,-1,-14,-9,-5,-5,-10
Cn1c(=O)c2c(=O)cc(NNC(=O)CC#N)[nH]c2n(C)c1=O,-9,-6,37,1,-1,-5
Cc1ccc2[nH]c(C(=O)N/N=C/c3ccccc3O)c(C)c2c1,9,-3,70*,27,-32,28
Cc1ccccc1NC(=O)c1[nH]cnc1C(=O)NN,-22,-1,-10,-48,-2,10
COc1ccc(-c2noc(CCC(=O)NCCCN3CCC(Cc4ccccc4)CC3)n2)cc1,29*,-1,11,9,-44,-8
CCOC(=O)Cc1csc(NC(=O)c2ccoc2C)n1,-17,16,-6,-8,-4,57*
Cc1ccc(NC(=O)CN(C)C(=O)Cc2ccc(Cl)c(Cl)c2)cc1,5,3,6,14,7,14
Brc1ccc(OCCOc2cccc3cccnc23)cc1,-13,30,0,-16,-7,67*
O=C(N/N=C/c1ccc[nH]1)c1ccc(COc2cccc3cccnc23)cc1,-7,-69*,16,-4,15,-74
Oc1[nH]c2ccc(Br)cc2c1N=NC(=S)Nc1ccc(F)cc1,-26,0,59*,9,20,-10
Cc1ccc(C(=O)O/N=C(\N)Cc2ccc([N+](=O)[O-])cc2)c(Cl)c1,-6,4,17,19,-29,-8
CCNC(=O)CNC(=O)c1nn(Cc2ccccc2)c(=O)c2ccccc12,-19,-71*,0,-6,16,-76
COc1ccccc1N1CCN(S(=O)(=O)c2ccc3c(c2)NC(=O)C(C)C(=O)N3)CC1 (stereo not given),-9,-4,-5,-4,-5,2
COc1ccc(-c2cc(C(=O)OCC(=O)Nc3cc(C)on3)c3ccccc3n2)cc1OC,-11,·,1,-21,21,·
O=C(Nc1ccccc1N1CCOCC1)c1ccc2c(c1)OCCO2,3,-4,-1,-7,-7,-10
COc1ccc(CCN(Cc2cccs2)S(=O)(=O)c2ccc(S(=O)(=O)N3CCCCCC3)cc2)cc1OC,-7,4,11,9,-20,14
O=C(NC(NC(=S)Nc1c(Cl)cc(Cl)cc1Cl)C(Cl)(Cl)Cl)OCc1ccccc1 (stereo not given),-4,5,74*,-9,-8,15
CCOc1ccc2nc(SCC(=O)c3cccs3)sc2c1,-17,35,-8,-75,-76,61*
SMILES,GPR7 antag,HSF1 inhib,T cruzi repl,Jurkat NFkB inh,697 NFkB inh,HSF-1 act
O=C(CSc1nnc(-c2cccs2)o1)N1CCCc2ccccc21,-9,17,3,2,7,68*
COc1cc(SC)ccc1C(=O)NCCOc1ccc(F)cc1,8,45,10,-52,-139,68*
CC(=O)N/C(=C\c1ccc(C)cc1)C(=O)O,-11,-4,-6,-10,7,0
CCOC(=O)c1cc2occc2n1CC(=O)N1CCCc2ccccc21,5,-66*,9,-3,12,-74
Cc1ccc(CSc2nnc(SCC(=O)N/N=C/C=C/c3ccco3)s2)cc1,-9,0,-8,-2,31,2
Nn1c(SCC(=O)Nc2c(Cl)cccc2Cl)nncc1=O,·,-1,-4,26,2,11
O=C(CCl)Nc1cccc(Oc2ccccc2)c1,-6,37,56*,39,-158,74*
O=[N+]([O-])c1cccc(NC(=S)N2CCc3ccccc32)c1,-8,·,·,-52,-74,·
COc1cccc(CNc2ccc3c(c2)CCC3)c1,0,-1,60*,-62,-72,-24
O=C(NCc1ccccc1)C(=O)NCC1OCCN1S(=O)(=O)c1ccc([N+](=O)[O-])cc1 (stereo not given),-5,-1,60*,10,23,1
O=C(CN1C(=O)C2C3CCC(C3)C2C1=O)OCC(=O)c1ccc(Br)cc1 (stereo not given),-3,-4,-32,4,-11,-3
CCOc1ccc(N(CC(=O)Nc2ccc(C)c(C)c2)S(=O)(=O)c2c(C)noc2C)cc1,3,1,20,12,-17,2
COc1cccc(/C=C(/C#N)c2nc3ccccc3[nH]2)c1OC(C)C(=O)O (stereo not given),1,7,-6,13,-4,10
c1ccc(Nc2cccc(Nc3ccccc3)c2)cc1,-23,31,65*,-43,-52,40
COc1ccc(C(=O)NOCc2ccccc2)cc1,·,-20,-14,-56,-136,-30
CC1=CC(C)(C)N(C(=O)CNC2CCCCC2)c2cc(C)ccc21,23*,2,14,4,1,11
COc1cccc2c1Oc1cc([N+](=O)[O-])cc(N(C)C(C)=O)c1C=C2,-10,5,-3,24,20,5
CC(C)(C)NC(=O)COC(=O)c1ccc(O)cc1,16*,-24,4,-4,13,-41
CCN(C[C@H]1N[C@@](Cc2ccccc2)(C(=O)OC)[C@H]2C(=O)N(Cc3ccccc3)C(=O)[C@@H]12)C(=O)COc1ccccc1,·,·,·,0,5,·
O=C(NC(=S)NCCC1=CCCCC1)c1ccco1,-3,27,-5,-38,-23,62*
CCCNC(=O)CC1C(=O)N(Cc2ccccc2)C(C)c2nc3ccccc3n21 (stereo not given),-1,-2,5,-1,16,19
Cc1ccc(S(=O)(=O)NC2=C(N3CCN(c4ccccc4F)CC3)C(=O)c3ccccc3C2=O)cc1,0,-37,27,-65,-73,-37
